A short description of series [1]: Therapeutic index, ratio of CC50 for human MT2 cells to EC50 for recombinant HIV1 expressing Rep-Rluc Sac II. To be noted: read-out: Ratio CC50/EC50. The series is classed as cell-based. In outline: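 Therapeutic index computed as CC50 (XTT viability of uninfected MT-2 cells, serial dilutions) over EC50 (luciferase output after 5-day infection of MT-2 cells with HIV-1 NL-Rluc in the presence of compounds). Each input is averaged from two to four experiments.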

Series [2] can be described thus: Cytotoxicity against human MT2 cells by XTT assay. The series is classed as cell-based. In outline: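 Uninfected MT-2 cells, run in parallel with the antiviral screen, exposed to serially diluted compounds; viability read by XTT assay. CC50 averaged from two to four experiments.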
On the technique in general: Formazan colour is commonly taken as a measure of viable cells.

In series [3] the test system is Human immunodeficiency virus 1. The series can be described thus: Antiviral activity against recombinant HIV1 expressing Rep-Rluc Sac II infected in human MT2 cells after 5 days by luciferase reporter gene assay. The format is functional, organism-based. The following applies: Human immunodeficiency virus 1, MT2, 120 h. In outline:
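MT-2 human lymphocytes infected with recombinant HIV-1 NL-Rluc (Rep-Rluc Sac II) in the presence of compounds; 5-day incubation, then cells processed and virus growth quantified by expressed luciferase. EC50 values averaged from two to four experiments.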

Some results are limits rather than exact numbers.

What is called CC50 is the concentration that lowers cell viability or growth by half. As a reminder, the EC50 is the midpoint of the concentration-response curve.

As to `CC1(C)[C@@H](Br)CC[C@@]2(C)[C@H]1CC[C@@](C)(O)[C@H]2CO`, in series [1], the selectivity ratio amounted to 44. Besides, in series [2], it took 90 µM to reach half-maximal cytotoxicity (CC50). Further, the EC50 in series [3] came to 2 µM.

Turning to `CC1(C)CCC[C@@]2(C)[C@H]1CC[C@@]1(C)OC(=O)OC[C@@H]21`, the selectivity ratio in series [1] was found to be 17. The molecule further gave a CC50 in series [2] of 30 µM. Also, the EC50 in series [3] came to 2 µM.

In the case of `CC(=O)OC[C@H]1[C@@]2(C)CC[C@H](Br)C(C)(C)[C@H]2CC[C@]1(C)O`, the selectivity ratio in series [1] was above 2. The molecule also returned a CC50 in series [2] above 100 µM. In addition, the EC50 in series [3] was 40 µM.

As for `C=C1CC[C@H]2C(C)(C)[C@@H](Br)CC[C@]2(C)[C@@H]1Cc1cc(O)c(C=O)cc1O` [PEYSSONOL A], the selectivity ratio in series [1] came out at 4. Besides, the CC50 in series [2] was 4 µM. For the same molecule, the EC50 in series [3] amounted to 1 µM.

As for `O=Cc1cc(O)c(CC2CCCCC2)cc1O`, in series [1], the selectivity ratio was above 25. In series [2], this molecule showed a CC50 above 100 µM. In series [3], the EC50 stood at 4 µM.

In the case of `Cc1cc(O)c(C=O)cc1O`, the selectivity ratio in series [1] is 3. Further, the CC50 in series [2] stood at 30 µM. Besides, the EC50 in series [3] was 10 µM.

`CC1(C)[C@@H](Br)CC[C@@]2(C)[C@H]1CC[C@@]1(C)Oc3cc(C=O)c(O)cc3C[C@@H]21`: the selectivity ratio in series [1] was 5. For the same molecule, the cytotoxic concentration (CC50) in series [2] came out at 5 µM. For the same molecule, in series [3], the EC50 was 1 µM.

As to `CC1=CC[C@H]2C(C)(C)[C@@H](Br)CC[C@]2(C)[C@@H]1Cc1cc(O)c(CC(=O)O)cc1O` [PEYSSONOIC ACID A], in series [1], the selectivity ratio is above 2. The molecule further gave a CC50 in series [2] above 100 µM. The EC50 in series [3] was found to be 50 µM.

Turning to `CC1(C)[C@@H](Br)CC[C@@]2(C)[C@H]1CC[C@@]1(C)OC(=O)OC[C@@H]21`, the selectivity ratio in series [1] came out at 23. Also, in series [2], the midpoint of cytotoxicity, the CC50, lay at 90 µM. The EC50 in series [3] worked out at 4 µM.

In the case of `CC(=O)OC[C@@H]1[C@@]2(C)CC[C@H](Br)C(C)(C)[C@@H]2CC[C@@]1(C)O`, in series [1], the selectivity ratio was 3. In series [2], this molecule registered a CC50 of 40 µM. Further, the EC50 in series [3] was determined as 10 µM.

For `CC1(C)[C@H]2CC[C@]3(C)OC(=O)OC[C@@H]3[C@@]2(C)CC[C@@H]1Br`, the selectivity ratio in series [1] is 9. In series [2], this molecule registered a CC50 of 70 µM. For the same molecule, the EC50 in series [3] is 7 µM.

With `CC1(C)[C@@H](Cl)CC[C@@]2(C)[C@H]1CC[C@@]1(C)OC(=O)OC[C@@H]21`, the selectivity ratio in series [1] came out at 4. Moreover, the CC50 in series [2] was 40 µM. The EC50 in series [3] worked out at 10 µM.

In the case of `CC(=O)OC[C@H]1[C@@]2(C)CC[C@H](Br)C(C)(C)[C@@H]2CC[C@@]1(C)O`, in series [1], the selectivity ratio is 8. Also, in series [2], the CC50 was found to be 90 µM. Moreover, the EC50 in series [3] was determined as 10 µM.

For `CC1(C)[C@@H](I)CC[C@@]2(C)[C@H]1CC[C@@]1(C)OC(=O)OC[C@@H]21`, the selectivity ratio in series [1] was 6. In addition, in series [2], the CC50 is 30 µM. The EC50 in series [3] came out at 5 µM.

Take `CC1=CC[C@H]2C(C)(C)[C@@H](Br)CC[C@]2(C)[C@@H]1Cc1cc(O)c(C=O)cc1O`: the selectivity ratio in series [1] turned out to be 4. Further, in series [2], the CC50 came out at 4 µM. The EC50 in series [3] amounted to 0.9 µM.

For the molecule `C=C1CC[C@@H]2C(C)(C)[C@@H](Br)CC[C@]2(C)[C@H]1Cc1cc(O)c(C=O)cc1O`, the selectivity ratio in series [1] came to 8. Further, it took 4 µM to reach half-maximal cytotoxicity in series [2] (CC50). Moreover, in series [3], the EC50 is 0.5 µM.

On to `CC1(C)[C@H]2CC[C@]3(C)OC(=O)OC[C@H]3[C@@]2(C)CC[C@@H]1Br`, for which the selectivity ratio in series [1] was above 11. Also, the CC50 in series [2] was above 100 µM. Moreover, the EC50 in series [3] turned out to be 9 µM.

For the molecule `CC1(C)[C@@H](Br)CC[C@]2(C)[C@H]3COC(=O)O[C@]3(C)CC[C@@H]12`, the selectivity ratio in series [1] was above 10. In addition, the CC50 in series [2] is above 100 µM. In addition, the EC50 in series [3] is 10 µM.

`C=C1CC[C@@H]2C(C)(C)[C@@H](Br)CC[C@]2(C)[C@@H]1Cc1cc(O)c(C=O)cc1O`: the selectivity ratio in series [1] is 7. Further, the CC50 in series [2] was 5 µM. In addition, the EC50 in series [3] is 0.7 µM.

As to `C=C1CC[C@H]2C(C)(C)[C@@H](Br)CC[C@]2(C)[C@H]1Cc1cc(O)c(C=O)cc1O`, the selectivity ratio in series [1] came out at 4. Moreover, the CC50 in series [2] was found to be 2 µM. Also, the EC50 in series [3] is 0.5 µM.

In the case of `CC(=O)OC[C@@H]1[C@@]2(C)CC[C@H](Br)C(C)(C)[C@H]2CC[C@]1(C)O`, the selectivity ratio in series [1] turned out to be 3. This molecule gave a CC50 in series [2] of 70 µM. Moreover, the EC50 in series [3] was found to be 20 µM.

For the molecule `CC1=C(Cc2cc(O)c(C=O)cc2O)[C@@]2(C)CC[C@H](Br)C(C)(C)[C@@H]2CC1`, the selectivity ratio in series [1] is 5. In series [2], this molecule showed a CC50 of 4 µM. The EC50 in series [3] amounted to 0.8 µM.

The values above are taken from ChEMBL document CHEMBL2346495, “Evaluation of HIV-1 inhibition by stereoisomers and analogues of the sesquiterpenoid hydroquinone peyssonol A” (Bioorg Med Chem Lett, 2013).
